Source: article PMC10895701 (Nature structural & molecular biology, 2023)

What was measured:
OCT1CS [1] = experiment: 3H-MPP+ uptake in X. laevis oocytes expressing OCT1CS; assay type: cell-based; details: 30 min uptake
Summary of the method: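 Xenopus laevis oocytes injected with 30 ng cRNA, expressed 2–4 days at 17°C. Uptake of 3H-MPP+ (specific radioactivity 0.06 Ci/mmol) over a concentration series, 30 min uptake. Background corrected with water-injected oocytes; radioactivity counted. Kt fitted, reported ± s.e.m.; n=3 biologically independent replicates.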

WT hOCT1 = details: cited from earlier work
OCT1CS [2] = experiment: 14C-metformin uptake in oocytes expressing OCT1CS; assay type: cell-based

Row | Compound | Michaelis constant for transport (Kt) for MPP+ transport (OCT1CS [1]) | Kt for metformin, previous reports (WT hOCT1) [mM] | Kt for metformin (OCT1CS [2])
1 | C[n+]1ccc(-c2ccccc2)cc1 [MPP^+, 1-methyl-4-phenylpyridinium] | ~ 50 μM |  | 
2 | CN(C)C(=N)N=C(N)N [metformin] |  | 1 to 5 | ~ 3 mM
